Data taken from ChEMBL document CHEMBL4842389, “Discovery of Dolastatinol: A Synthetic Analog of Dolastatin 10 and Low Nanomolar Inhibitor of Tubulin Polymerization” (ACS Med Chem Lett, 2021).
The source made the active and inactive calls. No cut-off for these calls is given here. Square brackets hold non-standard residues; d marks the D form. Peptide text beside a SMILES is read from it. Dolaproine = CO[C@@H]([C@@H]1CCCN1)[C@@H](C)C(=O)O; Dil = CC[C@H](C)[C@H](NC)[C@@H](CC(=O)O)OC; NMeV = CN[C@H](C(=O)O)C(C)C

What was measured:
Tubulin (Homo sapiens) = Tubulin (Homo sapiens) (UniProt P68371+Q9H4B7+P0DPH7+P68366+Q13509+Q71U36+P04350+Q3ZCM7+P07437+P68363+Q9BQE3+Q6PEY2+Q13885+Q9BVA1+Q9BUF5); assay: Inhibition of microtubule in human MDA-MB-231 cells assessed as reduction in microtubule network in interphase cells measured after 24 hrs by DAPI staining based immunofluorescence microscopic analysis; type: cell-based; details: dose 5-625 nM
How it was run: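 MDA-MB-231 cells (10 000/well, 70–80% confluent) treated 24 h at 5, 25, 125 and 625 nM in DMEM. Fixed in 4% paraformaldehyde, permeabilized with 0.2% Triton X-100, blocked in 5% BSA, stained with anti-α-tubulin (DM1A, 1:800, 16 h) and Alexa Fluor 488 secondary, nuclei with DAPI. Imaged at 40×; interphase microtubule network quantified, unpaired two-tailed t test.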

MDA-MB-231 [1] = assay: Cell cycle arrest in human MDA-MB-231 cells assessed as accumulation at G2/M phase at 125 nM after 24 hrs by RNaseA/propidium iodide staining based FACSCalibur flow cytometry (reference value: 26.37 %); type: functional
MDA-MB-231 [2] = assay: Cell cycle arrest in human MDA-MB-231 cells assessed as accumulation at S phase at 125 nM after 24 hrs by RNaseA/propidium iodide staining based FACSCalibur flow cytometry (reference value: 19.96 %); type: functional
MDA-MB-231 [3] = assay: Cell cycle arrest in human MDA-MB-231 cells assessed as accumulation at G1 phase at 125 nM after 24 hrs by RNaseA/propidium iodide staining based FACSCalibur flow cytometry (reference value: 37.64 %); type: functional
MDA-MB-231 [4] = assay: Cell cycle arrest in human MDA-MB-231 cells assessed as accumulation at sub G1 phase at 125 nM after 24 hrs by RNaseA/propidium iodide staining based FACSCalibur flow cytometry (reference value: 3.27 %); type: functional
MDA-MB-231 [5] = assay: Inhibition of cell migration in human MDA-MB-231 cells assessed as reduction of cell mobility at 5 nM measured at 24 hrs by well scratch method; type: functional, cell-based
How it was run: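 MDA-MB-231 cells (3 × 10^4/well) attached overnight, then exposed to 5 nM in serum-free DMEM for 48 h. Monolayer scratched, debris washed off, complete medium added without drug. Images taken at 10× at 0 h and after 24 h; percentage wound coverage quantified. Two-tailed unpaired t test.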

MDA-MB-231 [6] = assay: Cytotoxicity against human MDA-MB-231 cells assessed as reduction in cell viability incubated for 96 hrs by XTT assay; type: functional, cell-based
How it was run: (§1)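 XTT viability assay on human breast cancer cells. Cells were seeded at 5000 cells/well, left to adhere overnight, then exposed to increasing compound concentrations for 96 h in complete medium with DMSO below 0.05% final. Wells were washed and refed, then given XTT reagent for 3 h, with absorbance read at 450 nm. Response was normalized to DMSO controls. Tetraplicates, three independent experiments. IC50 from a four-parameter variable-slope fit.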

BT-474 = assay: Cytotoxicity against human BT-474 cells assessed as reduction in cell viability incubated for 96 hrs by XTT assay; type: functional, cell-based; details: BT-474, 96 h; how it was run: as §1
SK-BR-3 = assay: Cytotoxicity against human SKBR3 cells assessed as reduction in cell viability incubated for 96 hrs by XTT assay; type: functional, cell-based; details: SK-BR-3, 96 h; how it was run: as §1
MDA-MB-231 [7] = assay: Induction of mitochondrial disintegration in human MDA-MB-231 cells at 625 nM measured after 24 hrs by Mitotracker green dye based fluorescence microscopy; type: functional, cell-based
How it was run: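 MDA-MB-231 cells (7000/well) grown overnight in DMEM with 10% FBS, then given 5, 25, 125 or 625 nM for 24 h. Live cells labelled 30 min with 75 nM MitoTracker Green FM in serum- and phenol red-free DMEM, counterstained with DAPI for 15 min, and imaged by fluorescence microscopy at 40× to view mitochondrial fission.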

Structure (SMILES): CC[C@H](C)[C@@H]([C@@H](CC(=O)N1CCC[C@H]1[C@H](OC)[C@@H](C)C(=O)N[C@@H](Cc1ccccc1)C(=O)O)OC)N(C)C(=O)[C@@H](NC(=O)[C@@H](NC)C(C)C)C(C)C (H-[NMeV]V[Dil][Dolaproine]F-OH)
- inhibition (Tubulin (Homo sapiens)): Dose-Dependent Effect
- Activity (MDA-MB-231 [1]): 32.79%
- Activity (MDA-MB-231 [2]): 16.11%
- Activity (MDA-MB-231 [3]): 30.88%
- Activity (MDA-MB-231 [4]): 9.66%
- inhibition (MDA-MB-231 [5]): Active
- IC50 (MDA-MB-231 [6]): Not Active
- IC50 (BT-474): 8.8 nM
- IC50 (SK-BR-3): 5.3 nM
- Activity (MDA-MB-231 [7]): inactive
